From ChEMBL document CHEMBL3272008, “Synthesis and biological actions of 2-substituted quinolizidines” (J Med Chem, 1976)
Activity calls are given as the source filed them. No cut-off for these calls is given here.

Key:
[1] = tested on: Rattus norvegicus; assay: Induction of ptosis in Wistar rat at 20 mg/kg, ip after 10 mins to 3 hrs; assay type: functional, organism-based; set-up: dose 20 mg/kg
How it was run: (§1)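 Male Wistar rats (175–225 g) were injected ip, with three treated rats and one control per dose. Compounds were in minimal 1.5 M NaH2PO4 diluted with water; the reference drug was in minimal 50% (w/v) tartaric acid-water. Gross behavior was observed. Respiratory rate, heart rate, rectal temperature and pupil size were measured at time points after dosing.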

[2] = tested on: Rattus norvegicus; assay: Reduction in body temperature in Wistar rat at 20 mg/kg, ip relative to control; assay type: functional; settings: route intraperitoneal; how it was run: as §1
[3] = tested on: Mus musculus; assay: Depression of forced motor activity in ip dosed Swiss-Webster mouse after 30 mins by rotarod test relative to control; assay type: functional, organism-based
How it was run: (§2)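 Mice were dosed ip with vehicle or compound dissolved in a minimum of 1.5 M NaH2PO4 and diluted with water. On the rotarod, speed was 4 rpm for 30 sec, then 6 rpm for 30 sec, then increased every 30 sec up to a maximum of 50 rpm until the fall. Each mouse had four trials, two per day on two consecutive days, spaced 4–6 hr apart. The fourth trial was run 30 min after dosing. The read-out was trial time (sec) as % of control, with significance by Student's t test (p < 0.05).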

[4] = tested on: Rattus norvegicus; assay: Reduction in startle response in Wistar rat at 20 mg/kg, ip after 0.5 to 1 hr; assay type: functional, organism-based; set-up: dose 20 mg/kg; how it was run: as §1
[5] = tested on: Mus musculus; assay: Depression of spontaneous motor activity in ip dosed Swiss-Webster mouse by photocell cage test relative to control; assay type: functional, organism-based
How it was run: (§3)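 Compound was dissolved in minimal 1.5 M NaH2PO4, diluted with water and given ip. Two mice given the same dose went into each of three photocell actophotometer cages 10 min after the rotarod test started. Counts were taken over 15 min, starting 5 min after placement. A factorial design across cages cancelled differences between units. Results were given as % of control, with significance by Student's t test (p < 0.05).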

[6] = tested on: Mus musculus; assay: Depression of forced motor activity in Swiss-Webster mouse at 30 mg/kg, ip after 30 mins by rotarod test relative to control; assay type: functional; settings: route intraperitoneal
How it was run: (§4)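 Rotarod in mice: rod at 4 rpm for 30 sec, 6 rpm next 30 sec, then stepped up every 30 sec (max 50 rpm) until fall. Six mice at a time, four trials (two per day, 4–6 hr apart, two consecutive days); vehicle or compound ip 30 min before fourth trial. Time on rod as % of control; Student's t test, p < 0.05.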

[7] = Acute toxicity in ip dosed Swiss-Webster mouse administered as single dose after 7 days; assay type: organism-based; settings: in vivo
How it was run: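 Mice given a single ip dose at each of four dose levels; lethality followed over 7 days; LD50 with 95% confidence limits estimated by the method of Weil. Compounds dissolved in minimal 1.5 M NaH2PO4, diluted with water; haloperidol in minimal 50% (w/v) tartaric acid-water.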

[8] = tested on: Rattus norvegicus; assay: Depression of motor activity in Wistar rat at 20 mg/kg, ip after 0.5 to 1 hr; assay type: functional, organism-based; set-up: dose 20 mg/kg; how it was run: as §1
[9] = tested on: Mus musculus; assay: Depression of forced motor activity in Swiss-Webster mouse at 15 mg/kg, ip after 30 mins by rotarod test relative to control; assay type: functional; settings: route intraperitoneal; how it was run: as §4
[10] = tested on: Rattus norvegicus; assay: Reduction in grip strength in Wistar rat at 20 mg/kg, ip after 0.5 to 1 hr; assay type: functional, organism-based; set-up: dose 20 mg/kg; how it was run: as §1
[11] = tested on: Rattus norvegicus; assay: Reduction of heart rate in Wistar rat at 1 to 6 mg/kg, ip after 0.5 to 1 hr; assay type: functional, organism-based; settings: 20 mg/kg, in the assay text read “20 mg/kg” for “1 to 6 mg/kg”; how it was run: as §1
[12] = tested on: Rattus norvegicus; assay: Reduction of respiration rate in Wistar rat at 1 to 6 mg/kg, ip after 0.5 to 1 hr; assay type: functional, organism-based; settings: 20 mg/kg, in the assay text read “20 mg/kg” for “1 to 6 mg/kg”; how it was run: as §1
[13] = tested on: Mus musculus; assay: Depression of spontaneous motor activity in Swiss-Webster mouse at 30 mg/kg, ip by photocell cage test relative to control; assay type: functional; settings: route intraperitoneal
How it was run: (§5)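 Spontaneous activity in three photocell cages: two mice given the same ip dose placed per cage 10 min after rotarod start; 15-min count begun 5 min after placement. Each dose run in factorial design across all three cages to offset unit sensitivity. Counts expressed as % of control; Student's t test, p < 0.05.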

[14] = tested on: Mus musculus; assay: Depression of spontaneous motor activity in Swiss-Webster mouse at 60 mg/kg, ip by photocell cage test relative to control; assay type: functional; settings: route intraperitoneal; how it was run: as §5
[15] = tested on: Mus musculus; assay: Depression of spontaneous motor activity in Swiss-Webster mouse at 15 mg/kg, ip by photocell cage test relative to control; assay type: functional; settings: route intraperitoneal; how it was run: as §5
[16] = tested on: Mus musculus; assay: Depression of forced motor activity in Swiss-Webster mouse at 60 mg/kg, ip after 30 mins by rotarod test relative to control; assay type: functional; settings: route intraperitoneal; how it was run: as §4
[17] = tested on: Mus musculus; assay: Depression of forced motor activity in Swiss-Webster mouse at 25 mg/kg, ip after 30 mins by rotarod test relative to control; assay type: functional; settings: route intraperitoneal; how it was run: as §2
[18] = tested on: Rattus norvegicus; assay: Reduction in respiratory rate in Wistar rat at 25 mg/kg, ip; assay type: functional, organism-based; set-up: dose 25 mg/kg; how it was run: as §1
[19] = tested on: Mus musculus; assay: Depression of spontaneous motor activity in Swiss-Webster mouse at 25 mg/kg, ip by photocell cage test relative to control; assay type: functional; settings: route intraperitoneal; how it was run: as §3
[20] = tested on: Rattus norvegicus; assay: Increase in salivation in Wistar rat at 25 mg/kg, ip after 0.5 to 1 hr; assay type: functional, organism-based; set-up: dose 25 mg/kg; how it was run: as §1
[21] = tested on: Rattus norvegicus; assay: Depression of motor activity in Wistar rat at 25 mg/kg, ip; assay type: functional, organism-based; set-up: dose 25 mg/kg; how it was run: as §1
[22] = tested on: Rattus norvegicus; assay: Induction of ptosis in Wistar rat at 25 mg/kg, ip after 0.5 to 1 hr; assay type: functional, organism-based; set-up: dose 25 mg/kg; how it was run: as §1
[23] = tested on: Mus musculus; assay: Depression of forced motor activity in Swiss-Webster mouse at 12.5 mg/kg, ip after 30 mins by rotarod test relative to control; assay type: functional; settings: route intraperitoneal; how it was run: as §2
[24] = tested on: Rattus norvegicus; assay: Induction of ptosis in Wistar rat at 25 mg/kg, ip after 2 hrs; assay type: functional, organism-based; set-up: dose 25 mg/kg; how it was run: as §1
[25] = tested on: Rattus norvegicus; assay: Reduction in rectal temperature in Wistar rat at 25 mg/kg, ip relative to control; assay type: functional; settings: route intraperitoneal; how it was run: as §1
[26] = tested on: Mus musculus; assay: Depression of forced motor activity in Swiss-Webster mouse at 6.25 mg/kg, ip after 30 mins by rotarod test relative to control; assay type: functional; settings: route intraperitoneal; how it was run: as §2
[27] = tested on: Mus musculus; assay: Depression of spontaneous motor activity in Swiss-Webster mouse at 12.5 mg/kg, ip by photocell cage test relative to control; assay type: functional; settings: route intraperitoneal; how it was run: as §3
[28] = tested on: Mus musculus; assay: Acute toxicity in ip dosed Swiss-Webster mouse assessed as intense and prolonged convulsions administered as single dose after 72 hrs; assay type: organism-based; settings: in vivo
[29] = tested on: Rattus norvegicus; assay: Increase in salivation in Wistar rat at 25 mg/kg, ip after 2 hrs; assay type: functional, organism-based; set-up: dose 25 mg/kg; how it was run: as §1
[30] = tested on: Mus musculus; assay: Depression of spontaneous motor activity in Swiss-Webster mouse at 6.25 mg/kg, ip by photocell cage test relative to control; assay type: functional; settings: route intraperitoneal; how it was run: as §3
[31] = tested on: Rattus norvegicus; assay: Reduction in heart rate in Wistar rat at 25 mg/kg, ip; assay type: functional, organism-based; set-up: dose 25 mg/kg; how it was run: as §1
[32] = tested on: Rattus norvegicus; assay: Induction of ptosis in Wistar rat at 1 to 6 mg/kg, ip; assay type: functional, organism-based; settings: in the assay text read “6 mg/kg” for “1 to 6 mg/kg”; how it was run: as §1
[33] = tested on: Mus musculus; assay: Acute toxicity in ip dosed Swiss-Webster mouse assessed as death administered as single dose after 72 hrs; assay type: organism-based; settings: in vivo
[34] = tested on: Mus musculus; assay: Depression of forced motor activity in Swiss-Webster mouse at 10 mg/kg, ip after 30 mins by rotarod test relative to control; assay type: functional; settings: route intraperitoneal; how it was run: as §4
[35] = tested on: Mus musculus; assay: Acute toxicity in ip dosed Swiss-Webster mouse assessed as tremor administered as single dose after 72 hrs; assay type: organism-based; settings: in vivo
[36] = tested on: Mus musculus; assay: Acute toxicity in ip dosed Swiss-Webster mouse assessed as ataxia administered as single dose after 72 hrs; assay type: organism-based; settings: in vivo
[37] = tested on: Mus musculus; assay: Depression of spontaneous motor activity in Swiss-Webster mouse at 2.5 mg/kg, ip by photocell cage test relative to control; assay type: functional; settings: route intraperitoneal; how it was run: as §3
[38] = tested on: Rattus norvegicus; assay: Reduction in body temperature in Wistar rat at 1 to 6 mg/kg, ip relative to control; assay type: functional; settings: dose mg/kg 6; route intraperitoneal; in the assay text read “6 mg/kg” for “1 to 6 mg/kg”; how it was run: as §1
[39] = tested on: Mus musculus; assay: Depression of spontaneous motor activity in Swiss-Webster mouse at 5 mg/kg, ip by photocell cage test relative to control; assay type: functional; settings: route intraperitoneal; how it was run: as §5
[40] = tested on: Mus musculus; assay: Depression of forced motor activity in Swiss-Webster mouse at 2.5 mg/kg, ip after 30 mins by rotarod test relative to control; assay type: functional; settings: route intraperitoneal; how it was run: as §2
[41] = tested on: Rattus norvegicus; assay: Depression of motor activity in Wistar rat at 1 to 6 mg/kg, ip; assay type: functional, organism-based; how it was run: as §1
[42] = tested on: Mus musculus; assay: Depression of spontaneous motor activity in Swiss-Webster mouse at 10 mg/kg, ip by photocell cage test relative to control; assay type: functional; settings: route intraperitoneal; how it was run: as §5
[43] = tested on: Mus musculus; assay: Depression of forced motor activity in Swiss-Webster mouse at 5 mg/kg, ip after 30 mins by rotarod test relative to control; assay type: functional; settings: route intraperitoneal; how it was run: as §4

O=C(c1ccc(F)cc1)[C@@H]1CCN2CCCC[C@@H]2C1 (single isomer, unassigned)
Activity [1]: Active | T [2]: 3 °C | Activity [3]: Dose-dependent effect | Activity [4]: Active | Activity [5]: Dose-dependent effect | Activity [6]: 15.2% | LD50 at 168 h [7]: 193 mg/kg | Activity [8]: Active | Activity [9]: 26.5% | Activity [10]: Active | Activity [11]: Active | Activity [12]: Active | Activity [13]: 9.6% | Activity [14]: 0% | Activity [15]: 2.5% | Activity [16]: 4.8%

O=C(c1ccc(F)cc1)[C@H]1CCN2CCCC[C@@H]2C1 (single isomer, unassigned)
Activity [17]: 23% | Activity [18]: Active | Activity [19]: 10.2% | Activity [20]: Active | Activity [21]: Active | Activity [3]: Dose-dependent effect | Activity [5]: Dose-dependent effect | Activity [22]: Active | Activity [23]: 55.5% | Activity [24]: inactive | LD50 at 168 h [7]: 86.1 mg/kg | T [25]: 2.9 °C | Activity [26]: 65.6% | Activity [27]: 48.5% | Activity [28]: Toxic | Activity [29]: inactive | Activity [30]: 95.6% | Activity [31]: Active

O=C(CCCN1CCC(O)(c2ccc(Cl)cc2)CC1)c1ccc(F)cc1 [HALOPERIDOL]
Activity [32]: Active | Activity [33]: Toxic | Activity [34]: 26.4% | Activity [35]: Toxic | Activity [36]: Toxic | Activity [37]: 27.6% | T [38]: 2 °C | Activity [39]: 13% | LD50 at 168 h [7]: 49.7 mg/kg | Activity [40]: 99.3% | Activity [41]: Active | Activity [42]: 0.2% | Activity [43]: 79.4%
